Laboratory results: ChEMBL document CHEMBL4024781, “Comprehensive Synthesis of Amino Acid-Derived Thiazole Peptidomimetic Analogues to Understand the Enigmatic Drug/Substrate-Binding Site of P-Glycoprotein” (J Med Chem, 2018)
Each block holds one compound with its values, some of them ahead of it.

Key:
[1] = Cytotoxicity in P-gp tranfected HEK293 cells assessed as cell survival at 10 uM after 72 hrs by MTT assay; type: ADME, cell-based; conditions: human, P-gp transfected HEK293 cells
Method in brief: (§1)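 HEK293 cells stably transfected with empty pcDNA3.1 vector or ABCB1 vector, kept in DMEM with 10% FBS, 1% penicillin/streptomycin, and 2 mg/mL G418 at 37°C in 5% CO2. Cells were seeded at 5000/well, and after 24 h treated with test compound alone, diluted from 10 mM DMSO stocks into medium. After 72 h, viability was read by MTT (4 mg/mL, 4 h), with formazan dissolved in DMSO and absorbance read at 570 nm.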

[2] = Cytotoxicity in parental HEK293-pcDNA 3.1 transfected cells assessed as cell survival at 10 uM after 72 hrs by MTT assay; type: cell-based; conditions: human, parental HEK293 cells transfected with pcDNA 3.1; method in brief: as §1
P-gp (ABCB1) [3] = target: T1, P-gp (ABCB1) (Homo sapiens, UniProt P08183); experiment: Activation of human P-gp expressed in high five insect cell membrane vesicles by measuring the vanadate-sensitive ATPase activity of P-gp at 2.5 uM preincubated for 5 mins in the presence of sodium orthovanadate measured after 20 mins by colorimetric method; conditions: read-out: Activity
T1 sequence (P08183 whole entry): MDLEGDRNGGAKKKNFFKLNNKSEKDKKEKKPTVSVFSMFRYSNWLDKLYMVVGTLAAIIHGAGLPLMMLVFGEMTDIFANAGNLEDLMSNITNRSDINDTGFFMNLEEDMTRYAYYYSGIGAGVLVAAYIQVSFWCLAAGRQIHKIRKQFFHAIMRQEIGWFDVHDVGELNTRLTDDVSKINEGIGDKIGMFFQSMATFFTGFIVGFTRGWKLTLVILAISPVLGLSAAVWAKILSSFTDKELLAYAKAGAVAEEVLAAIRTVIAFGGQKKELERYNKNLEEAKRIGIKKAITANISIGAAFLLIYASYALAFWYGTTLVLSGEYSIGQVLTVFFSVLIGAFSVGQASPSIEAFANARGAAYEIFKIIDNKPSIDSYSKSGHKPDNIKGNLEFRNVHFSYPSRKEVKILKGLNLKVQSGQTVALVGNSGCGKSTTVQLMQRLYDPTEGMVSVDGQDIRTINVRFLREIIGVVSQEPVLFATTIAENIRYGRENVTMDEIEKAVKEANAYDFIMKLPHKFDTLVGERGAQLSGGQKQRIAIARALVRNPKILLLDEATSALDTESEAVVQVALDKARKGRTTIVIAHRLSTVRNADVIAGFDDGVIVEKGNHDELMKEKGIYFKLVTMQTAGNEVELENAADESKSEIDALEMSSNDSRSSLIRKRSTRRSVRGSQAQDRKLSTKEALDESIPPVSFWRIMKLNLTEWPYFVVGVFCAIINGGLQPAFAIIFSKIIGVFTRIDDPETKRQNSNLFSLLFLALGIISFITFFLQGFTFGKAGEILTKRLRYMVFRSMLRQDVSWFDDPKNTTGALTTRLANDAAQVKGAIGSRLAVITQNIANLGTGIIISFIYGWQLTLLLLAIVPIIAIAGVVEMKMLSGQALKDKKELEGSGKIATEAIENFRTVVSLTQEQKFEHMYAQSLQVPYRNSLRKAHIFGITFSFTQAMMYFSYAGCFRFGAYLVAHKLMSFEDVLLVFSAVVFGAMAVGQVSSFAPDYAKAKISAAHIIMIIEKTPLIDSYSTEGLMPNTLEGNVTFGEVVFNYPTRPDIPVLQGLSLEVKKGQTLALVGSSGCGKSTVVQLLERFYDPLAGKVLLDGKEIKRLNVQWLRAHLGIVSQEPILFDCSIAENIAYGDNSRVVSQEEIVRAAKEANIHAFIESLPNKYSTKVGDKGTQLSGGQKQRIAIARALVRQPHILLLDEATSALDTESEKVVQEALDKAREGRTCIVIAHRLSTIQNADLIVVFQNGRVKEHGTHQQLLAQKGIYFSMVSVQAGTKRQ

P-gp (ABCB1) [4] = target: T1, P-gp (ABCB1); experiment: Inhibition of human P-gp expressed in high five insect cell membrane vesicles by measuring the vanadate-sensitive ATPase activity of P-gp at 0.5 uM preincubated for 5 mins in the presence of sodium orthovanadate measured after 20 mins by colorimetric method
P-gp (ABCB1) [5] = target: T1, P-gp (ABCB1); experiment: Activation of human P-gp expressed in high five insect cell membrane vesicles by measuring the vanadate-sensitive ATPase activity of P-gp at 0.05 uM preincubated for 5 mins in the presence of sodium orthovanadate measured after 20 mins by colorimetric method; conditions: read-out: Activity
P-gp (ABCB1) [6] = target: T1, P-gp (ABCB1); experiment: Activation of human P-gp expressed in high five insect cell membrane vesicles by measuring the vanadate-sensitive ATPase activity of P-gp at 0.5 uM preincubated for 5 mins in the presence of sodium orthovanadate measured after 20 mins by colorimetric method; conditions: read-out: Activity
CYP3A4 [7] = target: T2, CYP3A4 (Homo sapiens, UniProt P08684); experiment: Inhibition of CYP3A4 (unknown origin) at 25 uM by fluorescence based-vivid CYP450 green screening kit based assay; type: ADME
T2 sequence (P08684 whole entry): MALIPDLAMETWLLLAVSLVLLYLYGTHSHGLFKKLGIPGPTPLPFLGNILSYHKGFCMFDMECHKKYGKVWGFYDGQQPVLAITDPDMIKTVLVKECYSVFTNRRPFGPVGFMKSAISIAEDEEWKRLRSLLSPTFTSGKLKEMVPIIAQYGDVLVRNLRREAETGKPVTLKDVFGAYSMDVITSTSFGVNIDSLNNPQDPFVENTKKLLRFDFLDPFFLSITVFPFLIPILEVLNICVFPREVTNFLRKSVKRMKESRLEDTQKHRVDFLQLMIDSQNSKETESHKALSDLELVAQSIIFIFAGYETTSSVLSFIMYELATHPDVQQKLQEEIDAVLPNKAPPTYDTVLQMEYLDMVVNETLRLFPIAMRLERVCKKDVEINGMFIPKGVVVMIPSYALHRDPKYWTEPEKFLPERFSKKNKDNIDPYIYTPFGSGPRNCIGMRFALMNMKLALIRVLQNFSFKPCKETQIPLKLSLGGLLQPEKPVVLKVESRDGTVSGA

[8] = target: ATP-dependent translocase ABCB1 (Homo sapiens, UniProt P08183); experiment: Inhibition of human P-gp transfected in HEK293 cells assessed as potentiation of paclitaxel-induced cytotoxicity by measuring fold reduction in paclitaxel IC50 at 10 uM pre-incubated for 1 hr before paclitaxel addition and measured after 72 hrs by MTT assay; type: cell-based; conditions: hek293, 72 h
Sequence of ATP-dependent translocase ABCB1 (P08183 whole entry): as the sequence (P08183 whole entry) above
Method in brief: (§2)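 HEK293 cells stably transfected with ABCB1 or empty pcDNA3.1 vector, kept in G418. Seeded at 5000/well and grown 24 h, then given modulator at 10 μM for 1 h before serially diluted paclitaxel (up to 10 μM). MTT read at 570 nm after 72 h. Paclitaxel IC50 from four experiments in triplicate. Fold resistance = IC50 with modulator ÷ IC50 of paclitaxel alone in vector-control cells.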

CYP3A4 [9] = target: T2, CYP3A4; experiment: Inhibition of CYP3A4 (unknown origin) at 50 uM by fluorescence based-vivid CYP450 green screening kit based assay; type: ADME
P-gp (ABCB1) [10] = target: T1, P-gp (ABCB1); experiment: Inhibition of human P-gp expressed in high five insect cell membrane vesicles by measuring the vanadate-sensitive ATPase activity of P-gp at 0.05 uM preincubated for 5 mins in the presence of sodium orthovanadate measured after 20 mins by colorimetric method
HEK293 = experiment: Potentiation of paclitaxel-induced cytotoxicity against parental HEK293-pcDNA 3.1 transfected cells assessed as fold reduction in paclitaxel IC50 at 10 uM pre-incubated for 1 hr before paclitaxel addition and measured after 72 hrs by MTT assay; type: functional, Homo sapiens; method in brief: as §2
P-gp (ABCB1) [11] = target: T1, P-gp (ABCB1); experiment: Inhibition of human P-gp expressed in high five insect cell membrane vesicles by measuring the vanadate-sensitive ATPase activity of P-gp at 2.5 uM preincubated for 5 mins in the presence of sodium orthovanadate measured after 20 mins by colorimetric method

Structure (SMILES): O[C@@H](COc1cccc2ncccc12)CN1CCN([C@@H]2c3ccccc3[C@@H]3[C@H](c4ccccc42)C3(F)F)CC1 [ZOSUQUIDAR]
viability at 72 h, 10 µM [1]: > 80% | viability at 72 h, 10 µM [2]: > 80%

Structure (SMILES): COc1cc(C(=O)N[C@H](c2nc(C(=O)NCC3CCC(F)(F)CC3)cs2)C(C)C)cc(OC)c1OC
activity at 20 min, 2.5 µM (P-gp (ABCB1) [3]): 20.7% | inhibition at 20 min, 0.5 µM (P-gp (ABCB1) [4]): 27%

Structure (SMILES): COc1cc(C(=O)N[C@H](c2nc(C(=O)Nc3ccccc3Oc3ccccc3)cs2)C(C)C)cc(OC)c1OC
activity at 20 min, 0.05 µM (P-gp (ABCB1) [5]): ≤ 10% | activity at 20 min, 0.5 µM (P-gp (ABCB1) [6]): 88%

Structure (SMILES): COc1cc(C(=O)N[C@H](c2nc(C(=O)NC3CCCCC3)cs2)C(C)C)cc(OC)c1OC
inhibition at 25 µM (CYP3A4 [7]): 7.03% | fold change (FC) [8]: 0.6 | inhibition at 50 µM (CYP3A4 [9]): 52% | viability at 72 h, 10 µM [1]: > 80% | inhibition at 20 min, 0.05 µM (P-gp (ABCB1) [10]): 20% | fold change (FC) (HEK293): 1 | inhibition at 20 min, 0.5 µM (P-gp (ABCB1) [4]): 18% | viability at 72 h, 10 µM [2]: > 80%

Structure (SMILES): COc1cc(C(=O)N[C@H](c2nc(C(=S)NC3CCC(F)(F)CC3)cs2)C(C)C)cc(OC)c1OC
inhibition at 20 min, 2.5 µM (P-gp (ABCB1) [11]): 25.9% | inhibition at 20 min, 0.5 µM (P-gp (ABCB1) [4]): 37.4%

Structure (SMILES): CC(C)[C@H](NC(=O)c1cc(F)c(F)c(F)c1)c1nc(C(=O)NC2CCC(F)(F)CC2)cs1
inhibition at 20 min, 2.5 µM (P-gp (ABCB1) [11]): 23.3% | inhibition at 20 min, 0.5 µM (P-gp (ABCB1) [4]): 16.6%

Structure (SMILES): COc1ccc(CCN(C)CCCC(C#N)(c2ccc(OC)c(OC)c2)C(C)C)cc1OC (stereo not given)
viability at 72 h, 10 µM [1]: > 80% | fold change (FC) (HEK293): 0.9 | viability at 72 h, 10 µM [2]: > 80%

Structure (SMILES): COc1cc(C(=O)NC(c2nc(C(=O)NC3CCC(C(F)(F)F)CC3)cs2)C(C)C)cc(OC)c1OC (stereo not given)
inhibition at 20 min, 2.5 µM (P-gp (ABCB1) [11]): 21.7% | activity at 20 min, 0.5 µM (P-gp (ABCB1) [6]): ≤ 10%

Structure (SMILES): COc1cc(C(=O)N[C@H](c2nc(C(=O)NC34CC5CC(CC(C5)C3)C4)cs2)C(C)C)cc(OC)c1OC
activity at 20 min, 0.05 µM (P-gp (ABCB1) [5]): ≤ 10% | activity at 20 min, 0.5 µM (P-gp (ABCB1) [6]): ≤ 10%

Structure (SMILES): COc1cc(C(=O)N[C@H](c2nc(C(=O)Nc3cccc(C(=O)c4ccccc4)c3)cs2)C(C)C)cc(OC)c1OC
activity at 20 min, 0.05 µM (P-gp (ABCB1) [5]): 13% | activity at 20 min, 0.5 µM (P-gp (ABCB1) [6]): 143%

Structure (SMILES): CC(C)[C@H](NC(=O)c1cccc(N=[N+]=[N-])c1)c1nc(C(=O)Nc2ccccc2C(=O)c2ccccc2)cs1
activity at 20 min, 2.5 µM (P-gp (ABCB1) [3]): 194% | activity at 20 min, 0.5 µM (P-gp (ABCB1) [6]): 122%

Structure (SMILES): COc1cc(C(=O)N[C@H](c2nc(C(=O)Nc3ccccc3C(=O)c3ccc(Br)cc3)cs2)C(C)C)cc(OC)c1OC
activity at 20 min, 0.05 µM (P-gp (ABCB1) [5]): 309% | activity at 20 min, 0.5 µM (P-gp (ABCB1) [6]): 149%

Structure (SMILES): COc1cc(NC(=O)c2csc([C@@H](NC(=O)c3ccccc3C(=O)c3ccccc3)C(C)C)n2)cc(OC)c1OC
activity at 20 min, 0.05 µM (P-gp (ABCB1) [5]): ≤ 10% | activity at 20 min, 0.5 µM (P-gp (ABCB1) [6]): 46%

Now from value to compound:

activity at 20 min, 2.5 µM (P-gp (ABCB1) [3]): ≤ 10% | activity at 20 min, 0.5 µM (P-gp (ABCB1) [6]): ≤ 10%
Structure (SMILES): COc1cc(C(=O)N[C@H](c2nc(C(=O)NC3CCCC3)cs2)C(C)C)cc(OC)c1OC

activity at 20 min, 2.5 µM (P-gp (ABCB1) [3]): ≤ 10% | activity at 20 min, 0.5 µM (P-gp (ABCB1) [6]): 45.4%
Structure (SMILES): COc1cc(C(=O)N[C@H](c2nc(C(=O)N3CCC(N)CC3)cs2)C(C)C)cc(OC)c1OC

activity at 20 min, 2.5 µM (P-gp (ABCB1) [3]): ≤ 10% | activity at 20 min, 0.5 µM (P-gp (ABCB1) [6]): 26.9%
Structure (SMILES): COc1cc(C(=O)N[C@H](c2nc(C(=O)NC3CCOCC3)cs2)C(C)C)cc(OC)c1OC

activity at 20 min, 2.5 µM (P-gp (ABCB1) [3]): ≤ 10% | activity at 20 min, 0.5 µM (P-gp (ABCB1) [6]): ≤ 10%
Structure (SMILES): COc1cc(C(=O)NC(c2nc(C(=O)NCC3CCC(N)CC3)cs2)C(C)C)cc(OC)c1OC (stereo not given)

activity at 20 min, 2.5 µM (P-gp (ABCB1) [3]): ≤ 10% | activity at 20 min, 0.5 µM (P-gp (ABCB1) [6]): 13.1%
Structure (SMILES): COc1cc(C(=O)N[C@H](c2nc(C(=O)NC3CCC(=O)CC3)cs2)C(C)C)cc(OC)c1OC

activity at 20 min, 2.5 µM (P-gp (ABCB1) [3]): 47.2% | activity at 20 min, 0.5 µM (P-gp (ABCB1) [6]): 37.2%
Structure (SMILES): COc1cc(C(=O)N[C@H](c2nc(C(=O)N3CCC(N4CCCCC4)CC3)cs2)C(C)C)cc(OC)c1OC
